The results in this text go back to ChEMBL document CHEMBL3994579, “Synthesis and antibacterial activity of novel 3-O-descladinosylazithromycin derivatives” (2017).

Usually MIC stands for the lowest concentration that inhibits growth of the organism. Read a high MIC as a less susceptible organism.

Assay type in all cases: functional
The subject of test [1] is Streptococcus pneumoniae. Briefly: Potency index, ratio of clarithromycin MIC to test compound MIC for erythromycin-resistant Streptococcus pneumoniae B1 expressing ermB gene.
The subject of a further test is Pseudomonas aeruginosa. As to the kind of experiment: Antibacterial activity against penicillin-susceptible Pseudomonas aeruginosa ATCC 27853 by broth microdilution method. A digest of the protocol:
(§1)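 MICs were determined in vitro by broth microdilution following the NCCL-recommended method. Azithromycin and clarithromycin were run alongside as reference antibiotics on the same strain panel.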

A further test relates to Bacillus subtilis. As to the kind of experiment: Antibacterial activity against erythromycin/penicillin-susceptible Bacillus subtilis ATCC 9372 by broth microdilution method. In short, it runs like this: as §1
A general note: In broth dilution the organism is exposed to a series of concentrations in liquid medium.

Test [2] relates to Streptococcus pneumoniae. Briefly: Antibacterial activity against erythromycin-resistant Streptococcus pneumoniae B1 expressing ermB gene by broth microdilution method. In short, it runs like this: (§2)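 Broth microdilution per NCCL recommendation, read as minimal inhibitory concentration, run alongside azithromycin and clarithromycin references. Strains: S. pneumoniae B1 (erythromycin-resistant, ermB), A22072 (erythromycin-resistant, mefA), AB11 (erythromycin-resistant, erm and mef); S. aureus ATCC29213 ([…]); S. epidermidis clinical isolate (penicillin-resistant, not characterized).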

For test [3], the system named is Staphylococcus aureus. Briefly: Antibacterial activity against […] Staphylococcus aureus ATCC 29213 by broth microdilution method. In short, it runs like this: as §2
In test [4] the test system is Streptococcus pneumoniae. Briefly: Potency index, ratio of azithromycin MIC to test compound MIC for erythromycin-resistant Streptococcus pneumoniae A22072 expressing mefA gene.
A further test has as its system Escherichia coli. Briefly: Antibacterial activity against penicillin-susceptible Escherichia coli ATCC 25922 by broth microdilution method. In short, it runs like this:
as §1

The test system of test [5] is Streptococcus pyogenes. As to the kind of experiment: Antibacterial activity against erythromycin-susceptible Streptococcus pyogenes clinical isolate by broth microdilution method. A digest of the protocol: as §1
Test [6] concerns Streptococcus pneumoniae. As to the kind of experiment: Antibacterial activity against erythromycin-resistant Streptococcus pneumoniae A22072 expressing mefA gene by broth microdilution method. In short, it runs like this: as §2
Test [7] deals with Staphylococcus epidermidis. As to the kind of experiment: Antibacterial activity against penicillin-resistant Staphylococcus epidermidis clinical isolate by broth microdilution method. In short, it runs like this: as §2
Test [8] concerns Streptococcus pneumoniae. Briefly: Potency index, ratio of clarithromycin MIC to test compound MIC for erythromycin-resistant Streptococcus pneumoniae A22072 expressing mefA gene.
The test system of test [9] is Streptococcus pneumoniae. As to the kind of experiment: Potency index, ratio of azithromycin MIC to test compound MIC for erythromycin-resistant Streptococcus pneumoniae AB11 expressing ermB/mefA genes.
Test [10] concerns Streptococcus pyogenes. As to the kind of experiment: Antibacterial activity against erythromycin-resistant Streptococcus pyogenes R1 clinical isolate by broth microdilution method.
The test system of test [11] is Streptococcus pneumoniae. As to the kind of experiment: Antibacterial activity against erythromycin-resistant Streptococcus pneumoniae AB11 expressing ermB/mefA genes by broth microdilution method. A digest of the protocol: as §2
Test [12] deals with Streptococcus pneumoniae. Briefly: Potency index, ratio of clarithromycin MIC to test compound MIC for erythromycin-resistant Streptococcus pneumoniae AB11 expressing ermB/mefA genes.
For test [13], the system named is Staphylococcus aureus. Briefly: Antibacterial activity against erythromycin-susceptible Staphylococcus aureus ATCC 25923 by broth microdilution method. In short, it runs like this:
as §1

The subject of test [14] is Streptococcus pneumoniae. Briefly: Potency index, ratio of azithromycin MIC to test compound MIC for erythromycin-resistant Streptococcus pneumoniae B1 expressing ermB gene.
The subject of test [15] is Streptococcus pyogenes. As to the kind of experiment: Potency index, ratio of clarithromycin MIC to test compound MIC for erythromycin-resistant Streptococcus pyogenes R1 clinical isolate.
Test [16] relates to Streptococcus pyogenes. As to the kind of experiment: Potency index, ratio of azithromycin MIC to test compound MIC for erythromycin-resistant Streptococcus pyogenes R1 clinical isolate.

Molecules are shown by their SMILES. Values after ≈ are worked out from the molar mass of the structure shown.

As for `CC[C@H]1OC(=O)[C@H](C)[C@@H](OC(=O)Nc2cccc(C)c2)[C@H](C)[C@@H](O[C@@H]2O[C@H](C)C[C@H](N(C)C)[C@H]2O)[C@](C)(O)C[C@@H](C)CN(C)[C@H](C)[C@@H](OC(=O)NCc2ccccc2Cl)[C@]1(C)O`, the Ratio is recorded as 8 - 256 in the test on Streptococcus pneumoniae [1]; 8 with Streptococcus pneumoniae [4]; 8 - 256 in the test on Streptococcus pneumoniae [8]; 8 - 256 in the test with Streptococcus pneumoniae [9]; 8 - 256 with Streptococcus pneumoniae [12]; 8 - 256 in the test with Streptococcus pneumoniae [14]. The MIC amounted to 64 µg/mL (≈ 71.8 µM) in the test with Pseudomonas aeruginosa; 4 µg/mL (≈ 4.49 µM) in the test on Bacillus subtilis; 8 µg/mL (≈ 8.97 µM) in the test with Streptococcus pneumoniae [2]; 64 µg/mL (≈ 71.8 µM) in the test on Staphylococcus aureus [3]; 64 µg/mL (≈ 71.8 µM) in the test with Escherichia coli; 0.03 µg/mL (≈ 0.0336 µM) with Streptococcus pyogenes [5]. The MIC in the test with Streptococcus pneumoniae [6] was determined as 0.5 µg/mL (≈ 0.561 µM); in test [7] it was 0.25 µg/mL (≈ 0.28 µM); against Streptococcus pyogenes [10], 32 µg/mL (≈ 35.9 µM); in the test on Streptococcus pneumoniae [11], 4 µg/mL (≈ 4.49 µM); in the test on Staphylococcus aureus [13], 2 µg/mL (≈ 2.24 µM).
Take `CC[C@H]1OC(=O)[C@H](C)[C@@H](OC(=O)Nc2ccccc2C)[C@H](C)[C@@H](O[C@@H]2O[C@H](C)C[C@H](N(C)C)[C@H]2O)[C@](C)(O)C[C@@H](C)CN(C)[C@H](C)[C@@H](OC(=O)NCc2ccccc2)[C@]1(C)O`: the Ratio in the test with Streptococcus pneumoniae [1] is recorded as 8 - 256; in the test on Streptococcus pneumoniae [4] it was 16; in the test with Streptococcus pneumoniae [8], 8 - 256; with Streptococcus pneumoniae [9] it was 8 - 256; in the test with Streptococcus pneumoniae [12], 8 - 256; in the test with Streptococcus pneumoniae [14], 8 - 256. Besides, the MIC turned out to be 64 µg/mL (≈ 74.7 µM) with Pseudomonas aeruginosa; 2 µg/mL (≈ 2.33 µM) against Bacillus subtilis; 32 µg/mL (≈ 37.3 µM) with Streptococcus pneumoniae [2]; 32 µg/mL (≈ 37.3 µM) against Staphylococcus aureus [3]; 64 µg/mL (≈ 74.7 µM) against Escherichia coli; 0.03 µg/mL (≈ 0.035 µM) against Streptococcus pyogenes [5]. Also, the MIC with Streptococcus pneumoniae [6] came to 0.25 µg/mL (≈ 0.292 µM); in test [7], 0.25 µg/mL (≈ 0.292 µM); in the test on Streptococcus pyogenes [10], 128 µg/mL (≈ 149 µM); against Streptococcus pneumoniae [11], 2 µg/mL (≈ 2.33 µM); against Staphylococcus aureus [13], 1 µg/mL (≈ 1.17 µM).
For `CC[C@H]1OC(=O)[C@H](C)[C@@H](OC(=O)Nc2ccccc2C)[C@H](C)[C@@H](O[C@@H]2O[C@H](C)C[C@H](N(C)C)[C@H]2O)[C@](C)(O)C[C@@H](C)CN(C)[C@H](C)[C@H]2OC(=O)O[C@@]21C`, the MIC turned out to be 64 µg/mL (≈ 85.3 µM) against Pseudomonas aeruginosa; 2 µg/mL (≈ 2.67 µM) with Bacillus subtilis; 32 µg/mL (≈ 42.7 µM) with Streptococcus pneumoniae [2]; 32 µg/mL (≈ 42.7 µM) against Staphylococcus aureus [3]; 64 µg/mL (≈ 85.3 µM) against Escherichia coli; 0.5 µg/mL (≈ 0.667 µM) against Streptococcus pyogenes [5]. The minimum inhibitory concentration (MIC) in the test with Streptococcus pneumoniae [6] was found to be 4 µg/mL (≈ 5.33 µM); in test [7], 4 µg/mL (≈ 5.33 µM); against Streptococcus pyogenes [10], 32 µg/mL (≈ 42.7 µM); against Streptococcus pneumoniae [11], 1 µg/mL (≈ 1.33 µM); in the test on Staphylococcus aureus [13], 4 µg/mL (≈ 5.33 µM). Besides, the Ratio is recorded as 256 in the test with Streptococcus pneumoniae [9] and 128 with Streptococcus pneumoniae [12].
As to `CC[C@H]1OC(=O)[C@H](C)[C@@H](OC(=O)Nc2ccccc2)[C@H](C)[C@@H](O[C@@H]2O[C@H](C)C[C@H](N(C)C)[C@H]2O)[C@](C)(O)C[C@@H](C)CN(C)[C@H](C)[C@H]2OC(=O)O[C@@]21C`, the Ratio in the test on Streptococcus pneumoniae [1] worked out at 16; in the test on Streptococcus pyogenes [15], 32; with Streptococcus pyogenes [16] it was 32; in the test with Streptococcus pneumoniae [14], 16. For the same molecule, the MIC with Pseudomonas aeruginosa was 128 µg/mL (≈ 174 µM); against Bacillus subtilis, 4 µg/mL (≈ 5.44 µM); with Streptococcus pneumoniae [2], 16 µg/mL (≈ 21.7 µM); in the test on Staphylococcus aureus [3] it was 128 µg/mL (≈ 174 µM); against Escherichia coli it was 128 µg/mL (≈ 174 µM); with Streptococcus pyogenes [5], 0.25 µg/mL (≈ 0.34 µM). Moreover, the MIC in the test on Streptococcus pneumoniae [6] came to 16 µg/mL (≈ 21.7 µM); in test [7] it was 4 µg/mL (≈ 5.44 µM); with Streptococcus pyogenes [10] it was 8 µg/mL (≈ 10.9 µM); in the test on Streptococcus pneumoniae [11], 16 µg/mL (≈ 21.7 µM); in the test on Staphylococcus aureus [13] it was 2 µg/mL (≈ 2.72 µM).
`CCCCCCNC(=O)O[C@H]1[C@H](C)[C@@H](O[C@@H]2O[C@H](C)C[C@H](N(C)C)[C@H]2OC(C)=O)[C@](C)(O)C[C@@H](C)CN(C)[C@H](C)[C@H]2OC(=O)O[C@]2(C)[C@@H](CC)OC(=O)[C@@H]1C`: the Ratio with Streptococcus pyogenes [15] and with Streptococcus pyogenes [16] was 8 throughout. In addition, the MIC was determined as 128 µg/mL (≈ 163 µM) in the test on Pseudomonas aeruginosa; 8 µg/mL (≈ 10.2 µM) in the test with Bacillus subtilis; 64 µg/mL (≈ 81.4 µM) against Streptococcus pneumoniae [2]; 32 µg/mL (≈ 40.7 µM) in the test on Staphylococcus aureus [3]; 128 µg/mL (≈ 163 µM) against Escherichia coli; 4 µg/mL (≈ 5.09 µM) in the test with Streptococcus pyogenes [5]. Also, the MIC in the test with Streptococcus pneumoniae [6] was found to be 64 µg/mL (≈ 81.4 µM); in [7], 16 µg/mL (≈ 20.4 µM); in the test on Streptococcus pyogenes [10], 32 µg/mL (≈ 40.7 µM); with Streptococcus pneumoniae [11], 16 µg/mL (≈ 20.4 µM); against Staphylococcus aureus [13], 16 µg/mL (≈ 20.4 µM).
